From ChEMBL document CHEMBL1177639, “Synthesis and biological evaluation of 5-substituted and 4,5-disubstituted-2-arylamino oxazole TRPV1 antagonists” (Bioorg Med Chem, 2010) come the findings set out here.

The target in series [1] is Transient receptor potential cation channel subfamily V member 1 (Homo sapiens, UniProt Q8NER1). Kind of series: Antagonist activity at human recombinant TRPV1 receptor expressed in human 1321 cells assessed as inhibition of capsaicin-induced in intracellular calcium levels by FLIPR assay. Format: functional, cell-based.
The nature of series [2]: Ratio of drug level in brain to plasma in rat at 10 umol/kg, iv and po. As to conditions: read-out: BPR; call rule not given here. The series is classed as ADME, organism-based.
Series [3] can be described thus: Terminal phase volume of distribution […] in rat at 10 umol/kg, iv. The series is classed as ADME, organism-based. As to conditions: in vivo, read-out: Vbeta. An outline of the steps:
(§1)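 Rat pharmacokinetics after 10 µmol/kg dosing, three animals per group for each of the iv and oral routes. Parameters reported are Vb (iv), CLp, t1/2 (iv), oral Cmax and oral bioavailability.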

Series [4] in a line: Plasma clearance in rat at 10 umol/kg, iv and po. The series is classed as ADME, organism-based. In short, it runs like this: as §1
Series [5] can be described thus: Half life in rat at 10 umol/kg, iv. Format: ADME, organism-based. As to conditions: in vivo. An outline of the steps: as §1
Series [6] can be described thus: Cmax in rat at 10 umol/kg, po. Format: ADME, organism-based. Particulars: in vivo. The arrangement: dose 10 umol/kg, route oral. An outline of the steps:
as §1

The nature of series [7]: Bioavailability in rat at 10 umol/kg, po. As to conditions: in vivo. The series is classed as ADME, organism-based. In short, it runs like this: as §1
The target in series [8] is T1, Transient receptor potential cation channel subfamily V member 2 (Rattus norvegicus, UniProt Q9WUD2).
T1 sequence (Q9WUD2 whole entry): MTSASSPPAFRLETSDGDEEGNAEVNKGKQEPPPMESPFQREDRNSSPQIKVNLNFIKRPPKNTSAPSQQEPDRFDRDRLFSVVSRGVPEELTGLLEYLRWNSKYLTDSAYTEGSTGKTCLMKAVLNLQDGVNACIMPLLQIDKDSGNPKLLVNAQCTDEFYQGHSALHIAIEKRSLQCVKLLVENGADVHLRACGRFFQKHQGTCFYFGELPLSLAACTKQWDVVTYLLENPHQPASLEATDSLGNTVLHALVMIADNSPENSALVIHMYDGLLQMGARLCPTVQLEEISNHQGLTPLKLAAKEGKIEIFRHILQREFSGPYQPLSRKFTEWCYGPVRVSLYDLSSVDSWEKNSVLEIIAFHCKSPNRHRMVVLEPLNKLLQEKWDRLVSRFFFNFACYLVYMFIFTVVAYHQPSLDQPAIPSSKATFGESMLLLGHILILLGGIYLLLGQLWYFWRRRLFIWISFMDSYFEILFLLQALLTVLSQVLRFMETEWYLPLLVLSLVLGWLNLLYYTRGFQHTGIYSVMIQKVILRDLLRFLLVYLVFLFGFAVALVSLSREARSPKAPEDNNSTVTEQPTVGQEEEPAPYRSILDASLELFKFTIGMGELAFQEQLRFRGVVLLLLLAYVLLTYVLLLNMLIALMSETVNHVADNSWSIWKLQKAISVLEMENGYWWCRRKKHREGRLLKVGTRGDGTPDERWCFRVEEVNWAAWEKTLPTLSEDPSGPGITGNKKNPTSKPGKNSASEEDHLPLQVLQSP
Briefly: Antagonist activity at rat TRPV2 receptor. Format: functional.

The target of series [9] is T2, Transient receptor potential cation channel subfamily V member 3 (Homo sapiens, UniProt Q8NET8).
T2 sequence (Q8NET8 whole entry): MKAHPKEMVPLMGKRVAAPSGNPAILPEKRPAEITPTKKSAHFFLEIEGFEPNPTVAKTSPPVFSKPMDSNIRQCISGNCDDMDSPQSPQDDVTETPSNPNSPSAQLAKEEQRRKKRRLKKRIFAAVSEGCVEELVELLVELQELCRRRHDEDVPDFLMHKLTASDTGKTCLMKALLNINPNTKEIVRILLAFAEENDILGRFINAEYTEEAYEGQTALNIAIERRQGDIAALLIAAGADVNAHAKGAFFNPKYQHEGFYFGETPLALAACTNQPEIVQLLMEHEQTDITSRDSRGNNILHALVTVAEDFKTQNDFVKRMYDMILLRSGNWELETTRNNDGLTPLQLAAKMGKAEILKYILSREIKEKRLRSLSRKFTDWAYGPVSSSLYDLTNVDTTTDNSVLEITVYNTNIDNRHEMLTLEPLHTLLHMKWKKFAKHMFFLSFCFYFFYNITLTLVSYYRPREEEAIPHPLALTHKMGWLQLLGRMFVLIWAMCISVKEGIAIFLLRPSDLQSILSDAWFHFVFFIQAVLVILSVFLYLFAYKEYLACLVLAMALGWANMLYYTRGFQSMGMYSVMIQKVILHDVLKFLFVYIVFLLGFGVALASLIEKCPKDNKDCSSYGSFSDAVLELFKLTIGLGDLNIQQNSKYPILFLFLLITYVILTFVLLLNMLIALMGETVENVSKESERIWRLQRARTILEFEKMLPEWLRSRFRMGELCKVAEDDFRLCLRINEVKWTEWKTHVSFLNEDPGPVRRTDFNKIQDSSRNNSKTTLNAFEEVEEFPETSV
Briefly: Antagonist activity at human TRPV3 receptor. The series is classed as functional.

Series [10] concerns the target Transient receptor potential cation channel subfamily V member 4 (Homo sapiens, UniProt Q9HBA0). Kind of series: Antagonist activity at human TRPV4 receptor. Format: functional.
Series [11] deals with Transient receptor potential cation channel subfamily M member 8 (Homo sapiens, UniProt Q7Z2W7). Briefly: Antagonist activity at human TRPM8 receptor. Format: functional.
In series [12] the test system is Rattus norvegicus. Briefly: Analgesic activity against carrageenan-induced thermal hyperalgesia in Sprague-Dawley rat assessed as paw withdrawal latency at 10 umol/kg, po by hotbox assay. The series is classed as functional.
For series [13], the system named is Rattus norvegicus. Kind of series: Analgesic activity in po dosed rat osteoarthritis model. The series is classed as functional.
The target in series [14] is Voltage-gated inwardly rectifying potassium channel KCNH2 (Homo sapiens, UniProt Q12809). Kind of series: Inhibition of human ERG.
A short description of series [15]: Inhibition of human cytochrom P450. Format: ADME.
The test system of the next series is Salmonella typhimurium. Kind of series: Mutagenic activity in Salmonella Typhimurium by Ames test. The series is classed as toxicity, organism-based. As to conditions: salmonella enterica subsp. enterica serovar typhimurium.
For a further series, the system named is Canis familiaris. Kind of series: Cardiotoxicity in anesthetized dog assessed as effect on hemodynamics at 57 times Cmax concentration. As to conditions: in vivo.

Chain of Transient receptor potential cation channel subfamily V member 1 (Q8NER1 whole entry): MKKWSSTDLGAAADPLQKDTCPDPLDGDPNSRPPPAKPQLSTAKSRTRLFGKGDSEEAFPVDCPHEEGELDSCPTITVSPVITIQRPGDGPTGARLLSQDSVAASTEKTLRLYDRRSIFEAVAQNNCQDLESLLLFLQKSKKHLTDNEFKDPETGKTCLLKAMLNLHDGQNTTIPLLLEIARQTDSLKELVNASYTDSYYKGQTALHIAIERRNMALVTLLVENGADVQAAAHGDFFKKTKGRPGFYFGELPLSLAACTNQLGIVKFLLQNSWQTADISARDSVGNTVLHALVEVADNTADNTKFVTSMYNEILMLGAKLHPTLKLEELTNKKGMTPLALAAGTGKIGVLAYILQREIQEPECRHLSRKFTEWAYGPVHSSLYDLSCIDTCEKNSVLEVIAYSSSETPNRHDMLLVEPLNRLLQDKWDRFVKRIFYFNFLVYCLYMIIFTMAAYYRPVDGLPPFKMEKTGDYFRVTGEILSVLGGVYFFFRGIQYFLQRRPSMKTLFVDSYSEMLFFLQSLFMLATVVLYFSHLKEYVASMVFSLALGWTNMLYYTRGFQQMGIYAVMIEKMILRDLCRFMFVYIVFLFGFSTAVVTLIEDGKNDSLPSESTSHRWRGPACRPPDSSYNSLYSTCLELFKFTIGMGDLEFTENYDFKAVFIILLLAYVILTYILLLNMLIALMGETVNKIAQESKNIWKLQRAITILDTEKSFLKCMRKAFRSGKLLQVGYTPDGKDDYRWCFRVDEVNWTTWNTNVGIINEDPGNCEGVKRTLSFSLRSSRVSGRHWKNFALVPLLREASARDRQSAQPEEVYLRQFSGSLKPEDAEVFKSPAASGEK
Chain of Voltage-gated inwardly rectifying potassium channel KCNH2 (Q12809 whole entry): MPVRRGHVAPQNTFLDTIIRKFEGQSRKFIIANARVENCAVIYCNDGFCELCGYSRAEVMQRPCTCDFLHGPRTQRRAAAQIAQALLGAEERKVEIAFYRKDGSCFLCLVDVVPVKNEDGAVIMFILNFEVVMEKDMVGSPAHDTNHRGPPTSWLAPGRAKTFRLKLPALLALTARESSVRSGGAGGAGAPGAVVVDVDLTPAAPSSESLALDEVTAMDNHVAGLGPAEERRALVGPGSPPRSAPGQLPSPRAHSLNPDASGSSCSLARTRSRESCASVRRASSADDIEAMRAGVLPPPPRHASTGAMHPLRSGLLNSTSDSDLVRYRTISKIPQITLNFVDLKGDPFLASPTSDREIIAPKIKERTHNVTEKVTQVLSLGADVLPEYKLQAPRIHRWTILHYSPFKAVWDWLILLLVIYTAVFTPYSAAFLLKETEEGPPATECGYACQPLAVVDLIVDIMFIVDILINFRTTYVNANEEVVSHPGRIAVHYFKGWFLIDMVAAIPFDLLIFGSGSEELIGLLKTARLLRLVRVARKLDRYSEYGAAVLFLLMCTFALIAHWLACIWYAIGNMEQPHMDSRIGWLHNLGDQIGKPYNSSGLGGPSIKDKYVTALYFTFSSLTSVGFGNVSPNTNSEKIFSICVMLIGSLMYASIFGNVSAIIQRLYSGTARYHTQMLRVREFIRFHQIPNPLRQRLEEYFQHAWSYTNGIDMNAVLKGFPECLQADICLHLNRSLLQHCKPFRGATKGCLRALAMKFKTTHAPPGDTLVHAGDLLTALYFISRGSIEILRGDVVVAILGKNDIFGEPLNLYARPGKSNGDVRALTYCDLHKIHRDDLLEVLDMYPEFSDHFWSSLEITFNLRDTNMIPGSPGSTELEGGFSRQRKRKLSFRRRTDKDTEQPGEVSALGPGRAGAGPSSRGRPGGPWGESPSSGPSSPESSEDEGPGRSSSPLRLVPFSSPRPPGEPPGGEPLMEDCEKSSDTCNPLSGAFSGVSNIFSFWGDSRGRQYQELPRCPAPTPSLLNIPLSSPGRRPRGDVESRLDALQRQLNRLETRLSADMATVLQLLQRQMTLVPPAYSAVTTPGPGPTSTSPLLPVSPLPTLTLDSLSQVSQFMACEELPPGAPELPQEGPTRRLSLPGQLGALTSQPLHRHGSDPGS
Chain of Transient receptor potential cation channel subfamily V member 4 (Q9HBA0 whole entry): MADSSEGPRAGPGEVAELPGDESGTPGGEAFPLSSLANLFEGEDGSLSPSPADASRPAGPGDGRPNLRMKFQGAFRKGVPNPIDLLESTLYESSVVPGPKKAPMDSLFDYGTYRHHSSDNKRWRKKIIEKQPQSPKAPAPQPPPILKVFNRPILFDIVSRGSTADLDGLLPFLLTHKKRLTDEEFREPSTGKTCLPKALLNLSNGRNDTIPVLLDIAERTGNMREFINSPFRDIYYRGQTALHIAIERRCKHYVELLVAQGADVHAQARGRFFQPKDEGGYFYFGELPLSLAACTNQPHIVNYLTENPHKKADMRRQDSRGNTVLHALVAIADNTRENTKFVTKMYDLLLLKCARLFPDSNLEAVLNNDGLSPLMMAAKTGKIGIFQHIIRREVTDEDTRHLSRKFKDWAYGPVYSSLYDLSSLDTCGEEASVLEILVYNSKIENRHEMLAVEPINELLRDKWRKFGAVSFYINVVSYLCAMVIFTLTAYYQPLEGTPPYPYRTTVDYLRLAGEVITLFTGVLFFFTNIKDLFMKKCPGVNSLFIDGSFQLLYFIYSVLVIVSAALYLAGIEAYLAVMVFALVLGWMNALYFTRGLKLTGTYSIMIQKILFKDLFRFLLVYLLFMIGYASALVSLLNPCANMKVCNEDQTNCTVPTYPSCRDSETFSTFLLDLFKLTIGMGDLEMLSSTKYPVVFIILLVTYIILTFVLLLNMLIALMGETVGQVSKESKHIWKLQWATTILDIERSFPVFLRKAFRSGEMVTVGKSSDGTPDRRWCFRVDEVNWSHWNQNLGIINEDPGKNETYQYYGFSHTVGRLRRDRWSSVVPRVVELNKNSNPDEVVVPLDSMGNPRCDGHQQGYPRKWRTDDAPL
Chain of Transient receptor potential cation channel subfamily M member 8 (Q7Z2W7 whole entry): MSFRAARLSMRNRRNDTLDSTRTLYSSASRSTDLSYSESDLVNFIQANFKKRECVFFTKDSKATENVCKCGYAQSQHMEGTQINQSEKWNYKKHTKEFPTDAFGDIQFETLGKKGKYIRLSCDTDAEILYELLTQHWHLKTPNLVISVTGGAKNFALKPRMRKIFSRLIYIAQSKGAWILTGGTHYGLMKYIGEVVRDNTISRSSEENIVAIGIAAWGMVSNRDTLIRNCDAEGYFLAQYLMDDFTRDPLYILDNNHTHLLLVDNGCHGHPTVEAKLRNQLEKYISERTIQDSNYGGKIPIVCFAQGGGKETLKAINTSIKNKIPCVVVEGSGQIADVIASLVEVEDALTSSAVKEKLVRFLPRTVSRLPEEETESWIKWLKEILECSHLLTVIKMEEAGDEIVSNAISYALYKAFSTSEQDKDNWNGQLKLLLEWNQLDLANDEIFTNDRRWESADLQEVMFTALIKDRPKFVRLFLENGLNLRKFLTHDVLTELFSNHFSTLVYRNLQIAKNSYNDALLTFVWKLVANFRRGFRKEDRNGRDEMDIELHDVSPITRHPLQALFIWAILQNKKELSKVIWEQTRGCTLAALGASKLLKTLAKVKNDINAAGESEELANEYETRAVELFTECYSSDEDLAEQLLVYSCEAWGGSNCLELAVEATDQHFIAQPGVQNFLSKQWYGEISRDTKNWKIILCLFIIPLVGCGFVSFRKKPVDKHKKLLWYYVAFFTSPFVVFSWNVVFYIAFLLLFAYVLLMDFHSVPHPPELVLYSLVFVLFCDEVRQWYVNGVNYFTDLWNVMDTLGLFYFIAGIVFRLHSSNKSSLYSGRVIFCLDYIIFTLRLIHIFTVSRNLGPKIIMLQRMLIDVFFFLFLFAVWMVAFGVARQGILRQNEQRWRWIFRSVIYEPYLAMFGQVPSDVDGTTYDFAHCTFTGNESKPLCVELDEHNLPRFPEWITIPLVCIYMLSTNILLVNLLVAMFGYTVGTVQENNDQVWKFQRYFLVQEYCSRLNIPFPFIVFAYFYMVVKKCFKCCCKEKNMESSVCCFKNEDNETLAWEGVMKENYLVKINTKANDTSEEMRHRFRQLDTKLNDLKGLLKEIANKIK

In the case of `FC(F)(F)c1ccc(-c2cnc(Nc3cccc4[nH]ncc34)o2)cc1`, the IC50 in [1] was determined as 101 nM.
As to `OC1CCc2cccc(Nc3nc(Br)c(-c4ccc(C(F)(F)F)cc4)o3)c2C1` (stereo unspecified), the IC50 in [1] was 9 nM.
For the compound `Cc1nc(Nc2cccc3c2C[C@H](O)CC3)oc1-c1ccc(C(F)(F)F)cc1`, the Kp in series [2] was 3. Moreover, in [3], the Vd came to 6.8 L/kg. In [4], this compound had a clearance of 20 mL/min/kg. The compound further had a half-life in series [5] of 3.8 h. In [6], this compound had a maximum concentration (Cmax) of 130 ng/mL. In [7], this compound yielded a bioavailability of 52%. The 50% inhibitory concentration (IC50) in series [8] was 37000 nM; in series [9] it was more than 100000 nM; in series [10] it was more than 100000 nM; in series [11] it was 44000 nM. For the same compound, the Activity in the series on Rattus norvegicus [12] is 52%; in the series on Salmonella typhimurium, “Non-toxic”; in the series on Canis familiaris, “Non-toxic”. For the same compound, the median effective dose (ED50) with Rattus norvegicus [13] was 14 µmol/kg. Moreover, the “inhibition (INH)” value in [14] and in [15] was “Not Active” throughout.
For `OC1CCc2cccc(Nc3ncc(-c4ccc(C(F)(F)F)cc4)o3)c2C1` (stereo unspecified), in [1], the IC50 stood at 8.3 nM. Moreover, in [3], the Vd was determined as 5.4 L/kg. Also, the clearance in series [4] was 85 mL/min/kg. This compound also gave a half-life in series [5] of 0.7 h. In [6], this compound gave a Cmax of 23 ng/mL. In series [7], this compound yielded a bioavailability of 5%.
`Cc1nc(Nc2cccc3c2CC(O)CC3)oc1-c1ccc(C(F)(F)F)cc1` (stereo unspecified): the Kp in series [2] came out at 3. Further, the Vd in series [3] was 10 L/kg. Moreover, the clearance in series [4] is 40 mL/min/kg. In addition, the half-life in series [5] was 2.8 h. In [6], this compound had a Cmax of 96 ng/mL. In addition, the bioavailability in series [7] was 33%.
With `OC1CCc2c(cccc2Nc2ncc(-c3ccc(C(F)(F)F)cc3)o2)C1` (stereo unspecified), in series [1], the half-maximal inhibitory concentration (IC50) is 120 nM.
Same read-out and setting: the figure for `Cc1cccc(-c2cnc(Nc3cccc4c3CC(O)CC4)o2)c1` (stereo unspecified) is 157 nM; for `OC1CCc2cccc(Nc3nc(-c4ccccc4)co3)c2C1` (stereo unspecified) it is 864 nM.
Same read-out and setting: the figure for `CC1(O)CCc2cccc(Nc3ncc(-c4ccc(C(F)(F)F)cc4)o3)c2C1` (stereo unspecified) is 840 nM; for `Cc1ccc(-c2cnc(Nc3cccc4c3CC(O)CC4)o2)cc1` (stereo unspecified) it is 62 nM.
Turning to `CN(c1ncc(-c2ccc(C(F)(F)F)cc2)o1)c1cccc2c1CC(O)CC2` (stereo unspecified), the IC50 in [1] is 277 nM.
Take `Cc1ccccc1-c1cnc(Nc2cccc3c2CC(O)CC3)o1` (stereo unspecified): in [1], the IC50 is 416 nM.
Same read-out and setting: for `NC1CCc2cccc(Nc3ncc(-c4ccc(C(F)(F)F)cc4)o3)c2C1` (stereo unspecified) the value was 327 nM.
For `Cc1nc(Nc2cccc3c2C[C@@H](O)CC3)oc1-c1ccc(C(F)(F)F)cc1`, the Kp in series [2] worked out at 3. Further, the Vd in [3] is 12 L/kg. The compound also showed a clearance in series [4] of 73.3 mL/min/kg. The half-life in series [5] is 1.9 h. Further, the peak concentration (Cmax) in series [6] turned out to be 20 ng/mL. The compound also registered a bioavailability in series [7] of 7%.
With `OC1CCc2cccc(Nc3nc(-c4ccc(F)cc4)c(-c4ccc(C(F)(F)F)cc4)o3)c2C1` (stereo unspecified), the IC50 in series [1] was 1.3 nM. Further, the Kp in series [2] worked out at 0.21.
Take `CC(C)(C)c1ccc(-c2cnc(Nc3cccc4c3CC(O)CC4)o2)cc1` (stereo unspecified): in series [1], the IC50 was determined as 26 nM.
Still for that read-out and setting: for `COc1ccc(-c2cnc(Nc3cccc4c3CC(O)CC4)o2)cc1` (stereo unspecified) the value was 81 nM; for `COC1CCc2cccc(Nc3ncc(-c4ccc(C(F)(F)F)cc4)o3)c2C1` (stereo unspecified), 150 nM; for `OC1CCc2cccc(Nc3ncc(-c4ccccc4)o3)c2C1` (stereo unspecified), 187 nM.
On the same count and under the same terms, the figure for `CC(C)c1nc(Nc2cccc3c2CC(O)CC3)oc1-c1ccc(C(F)(F)F)cc1` (stereo unspecified) is 114 nM.
For the compound `CCc1nc(Nc2cccc3c2CC(O)CC3)oc1-c1ccc(C(F)(F)F)cc1` (stereo unspecified), in series [1], the half-maximal inhibitory concentration (IC50) was 2.1 nM. For the same compound, the Kp in series [2] turned out to be 3.7.
With `OC1CCc2cccc(Nc3ncc(-c4ccc(N5CCCC5)cc4)o3)c2C1` (stereo unspecified), the IC50 in series [1] came to 101 nM.
Still for that read-out and setting: the figure for `Oc1ccc2cccc(Nc3ncc(-c4ccc(C(F)(F)F)cc4)o3)c2c1` is 5 nM; for `OC1CCc2cccc(Nc3ncc(Cc4ccccc4)o3)c2C1` (stereo unspecified) it is 1820 nM; for `OC1CCc2cccc(Nc3ncc(-c4ccc(Cl)cc4)o3)c2C1` (stereo unspecified) it is 15 nM.
The same measure, in the same setting: for `O=C1CCc2cccc(Nc3ncc(-c4ccc(C(F)(F)F)cc4)o3)c2C1` the value was 374 nM.
As to `N#Cc1ccc(-c2nc(Nc3cccc4c3CC(O)CC4)oc2-c2ccc(C(F)(F)F)cc2)cc1` (stereo unspecified), the IC50 in [1] came out at 2 nM. In addition, the Kp in series [2] came to 0.13.
In the case of `FC(F)(F)c1ccc(-c2cnc(Nc3cccc4cnccc34)o2)cc1`, the IC50 in [1] is 229 nM.
